Tests used:
[1] = Stability of compound in fasted state stimulated intestinal fluid at pH 1.3 assessed as half life in presence of 10 mg/ml pepsin by HPLC-UV assay; type: ADME; details: fasted state simulated intestinal fluid with pepsin
In short: (§1)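 HCl buffer with pepsin or phosphate buffer with pancreatin (10 or 40 mg/ml), preincubated at 37 °C. Drug stock (50 µM in ethanol/fasted state intestinal fluid 1:9) added and shaken at 37 °C, 650 rpm. Samples quenched with ice-cold acetonitrile containing 0.5% formic acid, centrifuged at 2 °C, and the supernatant assayed by HPLC-UV. Three experiments.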

[2] = Stability of compound in phosphate buffer at pH 7.4 assessed as compound half life by HPLC-UV assay; type: physicochemical
In short: (§2)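 Chemical hydrolysis in 0.02 M HCl buffer pH 1.3 (non-enzymatic simulated gastric fluid) or 0.02 M phosphate buffer pH 7.4, each containing 20% acetonitrile, at 37 °C. Started by adding the 10^-4 M acetonitrile stock. Samples taken over time and analyzed by HPLC-UV at 220 nm. Rate constants are means of triplicates.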

[3] = Stability of compound in non-enzymatic stimulated-gastric fluid at pH 1.3 assessed as half life by HPLC-UV assay; type: physicochemical; details: non-enzymatic simulated gastric fluid; in short: as §2
[4] = Cytotoxicity against Sprague-Dawley rat Cerebral cortex neuron assessed as cell viability at 0.1 uM incubated for 24 hrs by MTT assay relative to control; type: tissue-based; details: cerebral cortex neurons, read-out: Activity
In short: (§3)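 Primary fetal rat cortical neurons, matured 8 days, treated 24 h at 37 °C with compound (0.1–100 µM; 0.5% DMSO or water vehicle). MTT 0.7 mg/ml was then added for 30 min at 37 °C, and formazan was extracted with isopropanol/formic acid (95:5) and read at 560 nm. Untreated control was set as 100% viability. Four independent experiments.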

[5] = Cytotoxicity against Sprague-Dawley rat Cerebral cortex neuron assessed as cell viability at 1 uM incubated for 24 hrs by MTT assay relative to control; type: tissue-based; details: cerebral cortex neurons, read-out: Activity; in short: as §3
[6] = Cytotoxicity against Sprague-Dawley rat Cerebral cortex neuron assessed as cell viability at 100 uM incubated for 24 hrs by MTT assay relative to control; type: tissue-based; details: cerebral cortex neurons, read-out: Activity; in short: as §3
[7] = Cytotoxicity against Sprague-Dawley rat Cerebral cortex neuron assessed as LDH activity at 0.1 uM incubated for 24 hrs by LDH assay (reference value: […]); type: tissue-based
In short: (§4)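 Primary fetal rat cortical neurons, matured 8 days on poly-D-lysine, exposed 24 h at 37 °C to compound (0.1–100 µM; DMSO 0.5% or water vehicle). LDH released into 100 µl culture medium was measured by kit as the rate of NAD+ reduction (absorbance increase at 490 nm). Positive control was mitomycin C. Four independent experiments.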

[8] = Cytotoxicity against Sprague-Dawley rat Cerebral cortex neuron assessed as LDH activity at 10 uM incubated for 24 hrs by LDH assay; type: tissue-based; in short: as §4
[9] = Cytotoxicity against Sprague-Dawley rat Cerebral cortex neuron assessed as LDH activity at 50 uM incubated for 24 hrs by LDH assay (reference value: […]); type: tissue-based; in short: as §4
[10] = Cytotoxicity against Sprague-Dawley rat Cerebral cortex neuron assessed as LDH activity at 100 uM incubated for 24 hrs by LDH assay (reference value: […]); type: tissue-based; in short: as §4
[11] = Antioxidant activity in Sprague-Dawley rat Cerebral cortex neuron assessed as total antioxidant capacity by measuring trolox equivalents at 0.1 uM after 24 hrs; type: functional
In short: (§5)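 Primary cerebral cortex neurons from rat fetuses, grown on poly-D-lysine in neurobasal medium with fetal calf serum (5% CO2, 37 °C), tested after 8 days in culture. Compounds in DMSO (0.5%) or sterile water were added and incubated 24 h at 37 °C. Cells were washed in ice-cold PBS and homogenized in 0.9% saline. Intracellular TAC (Trolox equiv.) and TOS (H2O2 equiv.) were read by kit. Ascorbic acid 10 µM (TAC) and H2O2 25 µM (TOS) served as positive controls. Four independent experiments.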

[12] = Antioxidant activity in Sprague-Dawley rat Cerebral cortex neuron assessed as total antioxidant capacity by measuring trolox equivalents at 1 uM after 24 hrs; type: functional; in short: as §5
[13] = Antioxidant activity in Sprague-Dawley rat Cerebral cortex neuron assessed as total antioxidant capacity by measuring trolox equivalents at 10 uM after 24 hrs; type: functional; in short: as §5
[14] = Antioxidant activity in Sprague-Dawley rat Cerebral cortex neuron assessed as total antioxidant capacity by measuring trolox equivalents at 50 uM after 24 hrs; type: functional; in short: as §5
[15] = Antioxidant activity in Sprague-Dawley rat Cerebral cortex neuron assessed as total oxidative stress level by measuring H2O2 equivalents at 1 uM after 24 hrs (reference value: 2.3 +/- 0.3 umol/L); type: functional; in short: as §5
[16] = Antioxidant activity in Sprague-Dawley rat Cerebral cortex neuron assessed as total oxidative stress level by measuring H2O2 equivalents at 10 uM after 24 hrs (reference value: 2.3 +/- 0.3 umol/L); type: functional; in short: as §5
[17] = Antioxidant activity in Sprague-Dawley rat Cerebral cortex neuron assessed as total oxidative stress level by measuring H2O2 equivalents at 25 uM after 24 hrs (reference value: 2.3 +/- 0.3 umol/L); type: functional; in short: as §5
[18] = Antioxidant activity in Sprague-Dawley rat Cerebral cortex neuron assessed as total oxidative stress level by measuring H2O2 equivalents at 50 uM after 24 hrs (reference value: 2.3 +/- 0.3 umol/L); type: functional; in short: as §5
[19] = Antioxidant activity in Sprague-Dawley rat Cerebral cortex neuron assessed as total oxidative stress level by measuring H2O2 equivalents at 100 uM after 24 hrs (reference value: 2.3 +/- 0.3 umol/L); type: functional; in short: as §5
[20] = Stability of compound in fasted state stimulated intestinal fluid at pH 1.3 assessed as half life in presence of 40 mg/ml pepsin by HPLC-UV assay; type: ADME; details: fasted state simulated intestinal fluid with pepsin; in short: as §1
[21] = Stability of compound in fasted state stimulated intestinal fluid at pH 7.4 assessed as half life in presence of 10 mg/ml pancreatin by HPLC-UV assay; type: ADME; details: for half-life: fasted state simulated intestinal fluid with pancreatin; in short: as §1
[22] = Stability of compound in fasted state stimulated intestinal fluid at pH 7.4 assessed as half life in presence of 40 mg/ml pancreatin by HPLC-UV assay; type: ADME; details: for half-life: fasted state simulated intestinal fluid with pancreatin; in short: as §1
[23] = Stability of compound in human plasma assessed as half life by HPLC-UV assay; type: ADME, cell-free
In short: (§6)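 Citrated human or rat plasma diluted to 80% with 0.02 M phosphate buffer pH 7.4, 37 °C with shaking. Compound added from a 1 mg/ml acetonitrile stock. Aliquots deproteinized with 0.01 M HCl in methanol, centrifuged, and analyzed by HPLC-UV (C8 column, KH2PO4/methanol pH 2.5, 220 nm). Remaining intact compound plotted against time. Three experiments.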

[24] = Stability of compound in rat plasma assessed as half life by HPLC-UV assay; type: ADME, cell-free; in short: as §6
[25] = Stability of compound in phosphate buffer at pH 7.4 assessed as rate of compound hydrolysis by HPLC-UV assay; type: physicochemical; in short: as §2
[26] = Stability of compound in fasted state stimulated intestinal fluid at pH 1.3 assessed as rate of compound hydrolysis in presence of 40 mg/ml pepsin by HPLC-UV assay; type: ADME; details: isolated protein; in short: as §1
[27] = Stability of compound in human plasma assessed as rate of compound hydrolysis by HPLC-UV assay; type: ADME, cell-free; in short: as §6

## COc1ccc(CN2CCN(C(=O)CCCCC3CCSS3)CC2)cc1 (stereo not drawn)
[1]
  half-life: 112 h
[2]
  half-life: 238 h
[3]
  half-life: 240 h
[4]
  viability at 24 h, 0.1 µM: 98.1%
[5]
  viability at 24 h, 1 µM: 97.4%
[6]
  viability at 24 h, 100 µM: 89.3%
[7]
  Activity: 0.28 mU/ml
[8]
  Activity: 0.3 mU/ml
[9]
  Activity: 0.34 mU/ml
[10]
  Activity: 0.34 mU/ml
[11]
  TAC: 10.5 mmol/L
[12]
  TAC: 11.2 mmol/L
[13]
  TAC: 10.9 mmol/L
[14]
  TAC: 11 mmol/L
[15]
  Activity: 0.5 µmol/L
[16]
  Activity: 0.5 µmol/L
[17]
  Activity: 0.5 µmol/L
[18]
  Activity: 0.5 µmol/L
[19]
  Activity: 0.5 µmol/L
[20]
  half-life: 23.7 h
[21]
  half-life: 60.9 h
[22]
  half-life: 41.6 h
[23]
  half-life: 5.28 h
[24]
  half-life: 4.13 h
[25]
  Drug degradation: 0.003 h⁻¹
[26]
  Drug degradation: 0.029 h⁻¹
[27]
  Drug degradation: 0.13 h⁻¹

## COc1ccc(CN2CCC(OC(=O)CCCCC3CCSS3)CC2)cc1 (stereo not drawn)
[1]
  half-life: 39.1 h
[2]
  half-life: 37 h
[3]
  half-life: 52 h
[4]
  viability at 24 h, 0.1 µM: 99.5%
[5]
  viability at 24 h, 1 µM: 98.4%
[6]
  viability at 24 h, 100 µM: 91.2%
[7]
  Activity: 0.28 mU/ml
[8]
  Activity: 0.34 mU/ml
[9]
  Activity: 0.34 mU/ml
[10]
  Activity: 0.34 mU/ml
[11]
  TAC: 10.8 mmol/L
[12]
  TAC: 11.3 mmol/L
[13]
  TAC: 11 mmol/L
[14]
  TAC: 10.9 mmol/L
[15]
  Activity: 0.4 µmol/L
[16]
  Activity: 0.4 µmol/L
[17]
  Activity: 0.5 µmol/L
[18]
  Activity: 0.5 µmol/L
[19]
  Activity: 0.5 µmol/L
[20]
  half-life: 22.2 h
[21]
  half-life: 2.78 h
[22]
  half-life: 2.83 h
[23]
  half-life: 0.61 h
[24]
  half-life: 0.46 h
[25]
  Drug degradation: 0.019 h⁻¹
[26]
  Drug degradation: 0.031 h⁻¹
[27]
  Drug degradation: 1.14 h⁻¹

## O=C(CCCCC1CCSS1)OC1CCN(Cc2ccccc2)CC1 (stereo not drawn)
[1]
  half-life: 24.5 h
[2]
  half-life: 40.5 h
[3]
  half-life: 58.7 h
[4]
  viability at 24 h, 0.1 µM: 99.8%
[5]
  viability at 24 h, 1 µM: 98.7%
[6]
  viability at 24 h, 100 µM: 97.8%
[7]
  Activity: 0.3 mU/ml
[8]
  Activity: 0.29 mU/ml
[9]
  Activity: 0.3 mU/ml
[10]
  Activity: 0.32 mU/ml
[11]
  TAC: 10.8 mmol/L
[12]
  TAC: 10.9 mmol/L
[13]
  TAC: 11.4 mmol/L
[14]
  TAC: 13.6 mmol/L
[15]
  Activity: 0.5 µmol/L
[16]
  Activity: 0.4 µmol/L
[17]
  Activity: 0.5 µmol/L
[18]
  Activity: 0.4 µmol/L
[19]
  Activity: 0.5 µmol/L
[20]
  half-life: 23.1 h
[21]
  half-life: 0.29 h
[22]
  half-life: 0.09 h
[23]
  half-life: 0.43 h
[24]
  t1/2: Unstable
[25]
  Drug degradation: 0.017 h⁻¹
[26]
  Drug degradation: 0.028 h⁻¹
[27]
  Drug degradation: 1.61 h⁻¹

## O=C(CCCCC1CCSS1)OC1CCN(Cc2ccc(F)cc2)CC1 (stereo not drawn)
[1]
  half-life: 3.77 h
[2]
  half-life: 38 h
[3]
  half-life: 47 h
[4]
  viability at 24 h, 0.1 µM: 97.5%
[5]
  viability at 24 h, 1 µM: 98.3%
[6]
  viability at 24 h, 100 µM: 95.6%
[7]
  Activity: 0.3 mU/ml
[8]
  Activity: 0.29 mU/ml
[9]
  Activity: 0.32 mU/ml
[10]
  Activity: 0.32 mU/ml
[11]
  TAC: 11 mmol/L
[12]
  TAC: 11.2 mmol/L
[13]
  TAC: 11.1 mmol/L
[14]
  TAC: 13.5 mmol/L
[15]
  Activity: 0.4 µmol/L
[16]
  Activity: 0.4 µmol/L
[17]
  Activity: 0.4 µmol/L
[18]
  Activity: 0.5 µmol/L
[19]
  Activity: 0.5 µmol/L
[20]
  half-life: 0.68 h
[21]; simulated gi fluid
  t1/2: Unstable
[22]; simulated gi fluid
  t1/2: Unstable
[23]
  half-life: 0.81 h
[24]
  half-life: 0.56 h
[25]
  Drug degradation: 0.019 h⁻¹
[26]
  Drug degradation: 1.019 h⁻¹
[27]
  Drug degradation: 0.856 h⁻¹

Source: ChEMBL document CHEMBL4715728, “New bifunctional antioxidant/σ1 agonist ligands: Preliminary chemico-physical and biological evaluation” (Bioorg Med Chem, 2016)
